Laboratory results from PubChem BioAssay AID624362 (Broad Institute, 2012).
The source made the active and inactive calls.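 The calls were made as follows: active = compounds cutting cell ATP signal whose AC50 is at most twice their top valid dose; inconclusive = flat curve with 30 to 70% signal loss, or poor fit; inactive = the rest.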

System: MALME3 melanoma viability, CellTiter-Glo ATP luminescence, 24 h
Assay: MALME3 melanoma cell viability loss, dose response, orthogonal assay for MITF inhibitor project, CellTiter-Glo luminescence, dry powder, set 3 (AID 624362)
In short: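 Test system: MALME3 melanoma cells / Doses: multiple compound doses delivered by pin transfer / Times: compound exposure at 37 °C, cells plated one day earlier / Technique: CellTiter-Glo ATP luminescence / Read-out basis: ATP-based viability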

`O=C1C=C(NS(=O)(=O)c2cccs2)C(=O)c2ccccc21` and `NC1=C(NS(=O)(=O)c2cccs2)C(=O)c2ccccc2C1=O` are within 1.5-fold of each other in AC50: 15.3 µM for the first, 16.8 µM for the second.

`O=C1C=C(NS(=O)(=O)c2ccc(Br)cc2)C(=O)c2ccccc21` and `O=C1C=C(NS(=O)(=O)c2ccccc2)C(=O)c2ccccc21` are within 1.5-fold of each other in AC50: 14.3 µM for the first, 11.6 µM for the second.

Going from `COC1=C(NS(=O)(=O)c2cccs2)C(=O)c2ccccc2C1=O` to `COC1=C(NS(=O)(=O)c2ccc(Br)cc2)C(=O)c2ccccc2C1=O`, the AC50 falls from 23.4 µM to 14.7 µM (1.6-fold).

First: O=C1C=C(Nc2ccccc2)C(=O)c2ccccc21
Second: COC1=C(Nc2ccccc2)C(=O)c2ccccc2C1=O
The AC50 of the first is 2.6-fold lower: 2.89 µM for the first, 7.46 µM for the second.

Going from `NC1=C(NS(=O)(=O)c2ccccc2)C(=O)c2ccccc2C1=O` to `O=C1C(Nc2ccccc2)=C(c2ccccc2)C(=O)c2ccccc21`, the AC50 rises from 15 µM to 36 µM (2.4-fold).

With `O=C1C(NS(=O)(=O)c2ccccc2)=C(c2ccccc2)C(=O)c2ccccc21` the AC50 was > 70 µM (inactive).
For `NC1=C(NS(=O)(=O)c2ccc(Br)s2)C(=O)c2ccccc2C1=O`, the AC50 was > 70 µM (inactive).
